Measurements published in ChEMBL document CHEMBL1147924, “One pot synthesis of pyrimidine and bispyrimidine derivatives and their evaluation for anti-inflammatory and analgesic activities” (2007).

Legend:
Type in all cases: functional
Rattus norvegicus [1] = test: Antiinflammatory activity against carrageenan-induced paw oedema in Albino rat at 50 mg/kg, po after 3 hrs
In short: (§1)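 Oral dosing. Paw volume was read by plethysmometer immediately after and 3 h after the irritant injection, and the volume difference was taken as oedema. Percent inhibition of oedema was calculated for treated groups against the control group, with a standard-drug group included.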

Mus musculus [2] = test: Analgesic activity against phenylquinone-induced in Swiss mouse assessed as effect on writhings at 50 mg/kg, po after 20 mins
In short: (§2)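 Female Swiss mice (15–20 g) screened the day before by intraperitoneal 0.2 cm³ of 0.02% aqueous phenylquinone, with writhes counted over 20 min. Mice with more than 10 writhes were used next day in groups of five. They were given the oral dose (25, 50 or 100 mg/kg) 15 min before the phenylquinone challenge, and writhing was recorded.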

Rattus norvegicus [3] = test: Antiinflammatory activity against carrageenan-induced paw oedema in Albino rat at 100 mg/kg, po after 3 hrs; in short: as §1
Mus musculus [4] = test: Analgesic activity against phenylquinone-induced in Swiss mouse assessed as effect on writhings at 100 mg/kg, po after 20 mins; in short: as §2
Mus musculus [5] = test: Analgesic activity against phenylquinone-induced in Swiss mouse assessed as effect on writhings at 25 mg/kg, po after 20 mins; in short: as §2
Mus musculus [6] = test: Analgesic activity against phenylquinone-induced in Swiss mouse assessed as effect on writhings at 75 mg/kg, po after 20 mins

SMILES | Activity (Rattus norvegicus [1]) [%] | Activity (Mus musculus [2]) [%] | Activity (Rattus norvegicus [3]) [%] | Activity (Mus musculus [4]) [%] | Activity (Mus musculus [5]) [%] | Activity (Mus musculus [6]) [%]
CC1(C)CC(C)(O)N(Cc2ccco2)C(=S)N1 (stereo not given) | 10.3 | 15 | – | – | – | –
CC1(C)CC(C)(O)N(CCCN2CCCC2=O)C(=S)N1 (stereo not given) | – | – | 40.3 | 34 | – | –
CC1=CC(C)(C)NC(=S)N1c1ccccc1C#N | – | 0 | 0 | 25 | – | –
CC1=CC(C)(C)NC(=S)N1CCCC1OCC2(CO1)COC(CCCN1C(=S)NC(C)(C)C=C1C)OC2 (stereo not given) | – | 25 | 31.8 | 75 | – | –
CC1CC(O)N(CCCN2CCN(CCCN3C(=S)NC(C)CC3O)CC2)C(=S)N1 (stereo not given) | 38.6 | 40 | – | – | – | –
CC1CC(O)N(CCCC2OCC3(CO2)COC(CCCN2C(=S)NC(C)CC2O)OC3)C(=S)N1 (stereo not given) | – | – | 0 | 0 | – | –
CC1=CC(C)(C)NC(=S)N1Cc1ccco1 | 15.1 | 8.5 | – | – | – | –
CC1(C)CC(C)(O)N(CCc2c[nH]cn2)C(=S)N1 (stereo not given) | – | 25 | 65 | 100 | 12.5 | 50
CC1(C)CC(C)(O)N(CCCn2ccnc2)C(=S)N1 (stereo not given) | – | 25 | 35 | 50 | – | –
CC1=CC(C)(C)NC(=S)N1c1n[nH]c(N2C(=S)NC(C)(C)C=C2C)n1 | – | – | 0 | 0 | – | –
CC1CC(O)N(CCCN2CCCC2=O)C(=S)N1 (stereo not given) | 36.3 | 50 | – | – | – | –
CC1=CC(C)(C)NC(=S)N1CCCn1ccnc1 | 32.5 | 40 | – | – | – | –
CC1(C)CC(C)(O)N(CCCN2CCN(CCCN3C(=S)NC(C)(C)CC3(C)O)CC2)C(=S)N1 (stereo not given) | 31.6 | 10 | – | – | – | –
CC(C)Cc1ccc(C(C)C(=O)O)cc1 (stereo not given) [IBUPROFEN] | – | 50 | 66.8 | 75 | – | –
